ChEMBL document CHEMBL6127150, “Discovery of PARP1-Sparing Inhibitors for Protein ADP-Ribosylation” (ACS Med Chem Lett, 2024)
The source made the active and inactive calls. The calls are words filed in the database; no cut-off is given here.

Columns and labels:
[1] = tested on: HAP1; test: Inhibition of PARP in human HAP1 PARP1-KO cell lysates assessed as reduction in protein ADP-ribosylation at 100 uM using NAD+ as substrate measured after 2 hrs by immunoblot analysis; type: subcellular
Procedure, shortened: (§1)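 HAP1 or HAP1/PARP1-KO cell lysates were ADP-ribosylated without or with 100 μM compound. Protein ADP-ribosylation was detected by immunoblot with the AF1521 macrodomain pan-ADPr binding reagent, with anti-GAPDH as loading control. Densitometric signal was normalized to loading control and tested for significance.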

[2] = tested on: HAP1; test: Inhibition of PARP in human HAP1 cell lysates assessed as reduction in protein ADP-ribosylation at 100 uM using NAD+ as substrate measured after 2 hrs by immunoblot analysis; type: subcellular; procedure, shortened: as §1
[3] = target: T1, Poly [ADP-ribose] polymerase 2 (Homo sapiens, UniProt Q9UGN5); test: Inhibition of human full-length PARP2 expressed in bacterial expression system assessed as reduction in enzyme mediated autoPARylation at 100 uM using NAD+ as substrate preincubated for 30 mins followed by substrate addition and measured after 2 hrs by immunoblot analysis; conditions: time 2.5 hrs
T1 sequence (Q9UGN5 whole entry): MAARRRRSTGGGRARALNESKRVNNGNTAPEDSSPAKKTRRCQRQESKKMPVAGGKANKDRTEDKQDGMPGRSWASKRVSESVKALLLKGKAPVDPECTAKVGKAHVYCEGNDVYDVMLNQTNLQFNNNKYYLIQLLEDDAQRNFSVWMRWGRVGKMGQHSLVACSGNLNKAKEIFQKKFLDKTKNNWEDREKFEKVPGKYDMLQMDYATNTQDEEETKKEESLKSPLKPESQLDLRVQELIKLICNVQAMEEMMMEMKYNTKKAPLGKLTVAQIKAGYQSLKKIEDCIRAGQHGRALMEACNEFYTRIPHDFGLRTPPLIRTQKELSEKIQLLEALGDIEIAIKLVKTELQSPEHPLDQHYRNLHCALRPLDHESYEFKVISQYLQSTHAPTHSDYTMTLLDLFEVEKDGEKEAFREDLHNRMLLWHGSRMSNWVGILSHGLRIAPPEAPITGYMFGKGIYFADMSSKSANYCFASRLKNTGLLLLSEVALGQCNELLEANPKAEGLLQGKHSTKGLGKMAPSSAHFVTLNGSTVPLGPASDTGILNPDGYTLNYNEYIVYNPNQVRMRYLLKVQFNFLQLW
Procedure, shortened: (§2)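 Full-length human PARP1 or PARP2, expressed recombinantly in and purified from bacteria, auto-PARylated without or with 100 μM compound. Read-out was immunoblot with an anti-PAR antibody. Loading control was anti-His₆ for PARP1 and anti-PARP2 antibody for PARP2. Signal was quantified by densitometry normalized to the loading control, with significance testing.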

[4] = target: T2, Poly [ADP-ribose] polymerase tankyrase-1 (Homo sapiens) (UniProt O95271); test: Inhibition of human PARP5a catalytic domain expressed in bacterial expression system assessed as reduction in enzyme mediated autoPARylation at 100 uM using NAD+ as substrate measured after 2 hrs by immunoblot analysis
T2 sequence (whole entry): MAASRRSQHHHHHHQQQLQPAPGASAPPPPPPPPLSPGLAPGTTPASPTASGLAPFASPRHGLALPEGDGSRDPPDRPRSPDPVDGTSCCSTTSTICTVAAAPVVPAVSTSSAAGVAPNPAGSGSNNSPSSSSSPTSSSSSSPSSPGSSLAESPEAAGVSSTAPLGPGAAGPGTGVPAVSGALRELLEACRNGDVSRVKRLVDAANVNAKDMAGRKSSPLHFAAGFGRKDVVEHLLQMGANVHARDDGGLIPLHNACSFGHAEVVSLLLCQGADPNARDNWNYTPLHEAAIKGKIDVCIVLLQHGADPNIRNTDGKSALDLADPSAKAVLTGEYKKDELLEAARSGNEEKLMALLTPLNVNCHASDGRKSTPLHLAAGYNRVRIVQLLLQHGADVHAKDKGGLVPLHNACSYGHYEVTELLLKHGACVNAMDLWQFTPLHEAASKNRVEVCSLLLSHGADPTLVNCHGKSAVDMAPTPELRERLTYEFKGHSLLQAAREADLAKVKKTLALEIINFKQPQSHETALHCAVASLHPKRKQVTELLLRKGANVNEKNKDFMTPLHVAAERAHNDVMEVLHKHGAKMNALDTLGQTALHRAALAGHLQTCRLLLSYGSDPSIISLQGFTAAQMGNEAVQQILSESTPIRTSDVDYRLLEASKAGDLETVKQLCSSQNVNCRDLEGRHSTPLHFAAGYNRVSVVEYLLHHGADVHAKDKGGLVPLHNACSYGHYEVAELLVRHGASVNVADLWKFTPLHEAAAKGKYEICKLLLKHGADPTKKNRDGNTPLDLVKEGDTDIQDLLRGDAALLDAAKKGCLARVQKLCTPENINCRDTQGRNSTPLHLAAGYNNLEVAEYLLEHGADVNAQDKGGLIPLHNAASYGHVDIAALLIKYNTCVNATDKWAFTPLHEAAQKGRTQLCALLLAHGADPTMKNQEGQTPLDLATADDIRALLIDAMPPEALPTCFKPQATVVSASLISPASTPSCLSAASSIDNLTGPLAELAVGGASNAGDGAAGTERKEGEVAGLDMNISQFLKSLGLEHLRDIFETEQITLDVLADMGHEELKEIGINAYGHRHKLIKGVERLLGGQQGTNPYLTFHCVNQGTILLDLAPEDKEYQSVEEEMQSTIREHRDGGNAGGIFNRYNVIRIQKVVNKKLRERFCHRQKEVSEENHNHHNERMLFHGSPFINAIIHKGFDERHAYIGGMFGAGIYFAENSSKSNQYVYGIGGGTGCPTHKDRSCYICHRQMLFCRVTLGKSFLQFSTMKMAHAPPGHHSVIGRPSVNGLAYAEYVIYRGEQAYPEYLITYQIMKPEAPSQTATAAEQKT
Procedure, shortened: (§3)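 Catalytic domains of human PARP5a (PARylation) and PARP10 (MARylation), bacterially expressed and purified, were auto-ADP-ribosylated with NAD⁺ without or with 100 μM compound. Detection was by immunoblot using the AF1521 macrodomain pan-ADPr binding reagent, with anti-His₆ loading control. Densitometry was normalized to the loading control.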

[5] = target: T1, Poly [ADP-ribose] polymerase 2; test: Inhibition of human full-length PARP2 expressed in bacterial expression system assessed as reduction in enzyme mediated autoPARylation using NAD+ as substrate preincubated for 30 mins followed by substrate addition and measured after 2 hrs by immunoblot analysis
[6] = target: T3, Protein mono-ADP-ribosyltransferase PARP10 (Homo sapiens) (UniProt Q53GL7); test: Inhibition of human PARP10 catalytic domain expressed in bacterial expression system assessed as reduction in enzyme mediated autoPARylation at 100 uM using NAD+ as substrate measured after 2 hrs by immunoblot analysis; procedure, shortened: as §3
T3 sequence (whole entry): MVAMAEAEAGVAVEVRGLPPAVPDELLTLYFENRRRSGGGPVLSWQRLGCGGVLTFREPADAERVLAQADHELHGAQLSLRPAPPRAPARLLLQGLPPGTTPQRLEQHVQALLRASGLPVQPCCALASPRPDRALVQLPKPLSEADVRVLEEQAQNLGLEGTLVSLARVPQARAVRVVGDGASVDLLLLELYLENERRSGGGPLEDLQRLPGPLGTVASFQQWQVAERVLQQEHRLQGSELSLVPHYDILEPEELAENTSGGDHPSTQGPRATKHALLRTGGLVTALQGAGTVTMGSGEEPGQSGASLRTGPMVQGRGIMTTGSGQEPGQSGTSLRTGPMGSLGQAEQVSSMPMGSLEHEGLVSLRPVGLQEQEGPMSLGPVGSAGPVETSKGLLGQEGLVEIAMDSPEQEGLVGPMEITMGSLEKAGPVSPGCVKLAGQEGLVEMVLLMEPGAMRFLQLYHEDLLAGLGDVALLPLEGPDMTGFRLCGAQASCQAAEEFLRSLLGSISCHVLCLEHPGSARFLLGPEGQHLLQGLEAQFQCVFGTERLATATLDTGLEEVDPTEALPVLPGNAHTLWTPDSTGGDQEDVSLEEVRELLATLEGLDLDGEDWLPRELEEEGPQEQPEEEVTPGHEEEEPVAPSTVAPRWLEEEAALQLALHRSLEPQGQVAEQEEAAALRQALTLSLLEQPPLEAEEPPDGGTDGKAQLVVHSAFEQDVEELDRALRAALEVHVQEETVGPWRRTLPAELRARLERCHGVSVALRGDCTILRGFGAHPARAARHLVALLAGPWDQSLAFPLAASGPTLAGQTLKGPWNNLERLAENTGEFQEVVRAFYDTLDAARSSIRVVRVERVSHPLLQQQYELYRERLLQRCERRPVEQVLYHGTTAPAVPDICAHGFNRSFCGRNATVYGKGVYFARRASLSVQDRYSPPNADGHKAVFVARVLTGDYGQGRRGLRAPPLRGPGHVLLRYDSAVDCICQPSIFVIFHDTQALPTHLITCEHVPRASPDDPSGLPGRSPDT

[7] = target: T4, Protein mono-ADP-ribosyltransferase PARP10 (Homo sapiens, UniProt Q53GL7); test: Inhibition of human PARP10 catalytic domain expressed in bacterial expression system assessed as reduction in enzyme mediated autoPARylation using NAD+ as substrate measured after 2 hrs by immunoblot analysis
T4 sequence (Q53GL7 whole entry): T3 sequence (whole entry)

[8] = target: Poly [ADP-ribose] polymerase 1 (Homo sapiens) (UniProt P09874); test: Inhibition of human full-length PARP1 expressed in bacterial expression system assessed as reduction in enzyme mediated autoPARylation at 100 uM using NAD+ as substrate preincubated for 30 mins followed by substrate addition and measured after 2 hrs by immunoblot analysis; conditions: time 2.5 hrs; procedure, shortened: as §2
Poly [ADP-ribose] polymerase 1 (Homo sapiens), sequence (P09874 whole entry): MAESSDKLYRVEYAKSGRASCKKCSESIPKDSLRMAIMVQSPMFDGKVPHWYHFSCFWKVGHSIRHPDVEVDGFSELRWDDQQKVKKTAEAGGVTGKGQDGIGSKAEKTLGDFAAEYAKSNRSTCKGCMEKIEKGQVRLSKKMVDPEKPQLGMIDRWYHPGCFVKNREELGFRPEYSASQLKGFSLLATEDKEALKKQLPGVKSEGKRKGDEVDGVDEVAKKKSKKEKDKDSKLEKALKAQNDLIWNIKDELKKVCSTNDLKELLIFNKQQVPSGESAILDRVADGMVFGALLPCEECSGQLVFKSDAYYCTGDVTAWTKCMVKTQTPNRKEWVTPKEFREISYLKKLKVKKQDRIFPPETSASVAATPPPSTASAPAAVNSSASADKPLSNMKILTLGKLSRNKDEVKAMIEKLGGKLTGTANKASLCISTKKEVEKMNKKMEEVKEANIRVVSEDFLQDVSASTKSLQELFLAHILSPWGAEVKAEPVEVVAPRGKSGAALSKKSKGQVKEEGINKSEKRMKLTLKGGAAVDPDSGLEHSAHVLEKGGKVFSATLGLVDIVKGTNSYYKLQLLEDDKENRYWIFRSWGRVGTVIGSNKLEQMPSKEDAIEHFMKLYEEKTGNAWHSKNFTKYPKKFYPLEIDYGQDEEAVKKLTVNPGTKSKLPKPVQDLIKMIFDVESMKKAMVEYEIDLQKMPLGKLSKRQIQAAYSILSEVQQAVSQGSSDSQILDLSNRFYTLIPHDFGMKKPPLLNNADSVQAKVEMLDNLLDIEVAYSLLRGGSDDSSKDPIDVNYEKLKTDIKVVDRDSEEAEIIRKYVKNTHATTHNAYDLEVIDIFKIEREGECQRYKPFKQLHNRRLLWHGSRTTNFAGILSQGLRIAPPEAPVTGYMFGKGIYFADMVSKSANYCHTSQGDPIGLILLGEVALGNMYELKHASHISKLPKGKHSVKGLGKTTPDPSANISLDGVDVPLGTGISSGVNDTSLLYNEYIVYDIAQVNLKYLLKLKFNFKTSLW

inhibition [1] | inhibition [2] | inhibition [3] | inhibition [4] | IC50 [5] [µM] | inhibition [6] | IC50 [7] [µM] | inhibition [8] | Structure (SMILES)
Active | Active |  |  |  |  |  |  | O=C(c1cc(Cc2n[nH]c(=O)c3ccccc23)ccc1F)N1CCN(C(=O)C2CC2)CC1
Active | Active | Active | Active | 102 | Active | 15.3 | inactive | CC(=O)c1cccc(COc2ccccc2C(N)=O)c1
Active | Active | Active | Active | 51.5 | Active | 36.9 | inactive | CC(=O)c1cccc(CCOc2ccc(F)cc2C(N)=O)c1
 |  |  |  |  |  |  | inactive | CC(=O)c1cccc(C(=O)Nc2ccccc2C(N)=O)c1

The remaining lines, values behind:

Structure (SMILES) | inhibition [1] | inhibition [2] | inhibition [3] | inhibition [4] | IC50 [5] [µM] | inhibition [6] | IC50 [7] [µM] | inhibition [8]
CC(=O)c1cccc([C@H](C)Oc2ccccc2C(N)=O)c1 |  |  | Active |  |  |  |  | 
CC(=O)c1cccc(CCCOc2ccccc2C(N)=O)c1 |  |  | Active |  |  |  |  | 
CC(=O)c1cccc(CCOc2ccccc2C(N)=O)c1 | Active | Active | Active | Active | 59.7 | Active | 48.3 | inactive
CC(=O)c1cccc(CNc2ccccc2C(N)=O)c1 |  |  |  |  |  |  |  | inactive
CC(=O)c1cc(COc2ccccc2C(N)=O)ccc1F | Active | Active | Active | Active | 50.1 | Active | 39.4 | inactive
CC(=O)c1cccc([C@@H](C)Oc2ccccc2C(N)=O)c1 |  |  | Active |  |  |  |  | 
